Calls of active or inactive are those of the source. No cut-off for these calls is given here.

The species entered for data set [1] is Rattus norvegicus. Kind of data set: Displacement of [3H]CGP-12177 from beta1-adrenergic receptor in rat cerebral cortex at 50 uM after 60 mins by scintillation counting. The class given is tissue-based.
In data set [2] the test system is Mus musculus. The experiment in a line: Anticonvulsant activity in CF1 mouse assessed as protection against maximal electroshock-induced seizures at 100 mg/kg, ip after 4 hrs. The class given is functional, organism-based. Further details: dose 100 mg/kg. Put shortly: (§1)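 Mice given compound i.p. at 30, 100 or 300 mg/kg and tested 0.5 or 4 h after dosing. Seizures were induced by maximal electroshock (MES) or subcutaneous metrazole (ScMet). Prevention of seizures counts as protection. Result is recorded as number of animals protected over number tested.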
Background: Protection in the maximal electroshock model is a classic sign of anticonvulsant action.

In data set [3] the test system is Mus musculus. Kind of data set: Neurotoxicity in CF1 mouse assessed as minimal motor impairment at 100 mg/kg, ip after 4 hrs by rotorod test. Type of data set: toxicity, organism-based. Further details: dose 100 mg/kg, route intraperitoneal. The settings on record: in vivo. Summed up:
(§2)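 Rotarod neurotoxicity screen in mice dosed i.p. at 30, 100 or 300 mg/kg, read 0.5 or 4 h after dosing. The animal must stay on a rod rotating at 6 rpm without falling, measured 3 times within 1 min. A fall counts as minimal motor impairment. Result is recorded as impaired animals over animals used.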
On the technique in general: In the rotarod test animals must keep their balance on a rotating rod.

For data set [4], the system named is Mus musculus. Kind of data set: Neurotoxicity in CF1 mouse assessed as minimal motor impairment at 30 mg/kg, ip after 0.5 hrs by rotorod test. Type of data set: toxicity, organism-based. Further details: dose 30 mg/kg, route intraperitoneal. Particulars: in vivo. Summed up:
as §2

Data set [5] concerns Rattus norvegicus. The experiment in a line: Neurotoxicity in Sprague-Dawley rat assessed as minimal motor impairment at 30 mg/kg, po after 0.5 hrs by rotorod test. Particulars: in vivo.
Data set [6] relates to Rattus norvegicus. Kind of data set: Neurotoxicity in Sprague-Dawley rat assessed as minimal motor impairment at 30 mg/kg, po after 0.25 hrs by rotorod test. Particulars: in vivo.
The test system of data set [7] is Mus musculus. The experiment in a line: Anticonvulsant activity in CF1 mouse assessed as protection against subcutaneous metrazole-induced seizures at 30 mg/kg, ip after 0.5 hrs. Type of data set: functional, organism-based. Further details: dose 30 mg/kg. Summed up:
as §1

Data set [8] relates to Rattus norvegicus. The experiment in a line: Anticonvulsant activity in Sprague-Dawley rat assessed as protection against maximal electroshock-induced seizures at 30 mg/kg, po after 2 hrs. Further details: dose 30 mg/kg. The class given is functional, organism-based. Put shortly:
(§3)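 Rats dosed orally at 30 mg/kg and tested in MES at several time points after dosing. Protection means seizures were prevented. Result is recorded as number of animals protected over number tested.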

For data set [9], the system named is Mus musculus. The experiment in a line: Neurotoxicity in CF1 mouse assessed as minimal motor impairment at 30 mg/kg, ip after 4 hrs by rotorod test. Type of data set: toxicity, organism-based. Further details: dose 30 mg/kg, route intraperitoneal. Particulars: in vivo. Summed up:
as §2

For data set [10], the system named is Mus musculus. The experiment in a line: Anticonvulsant activity in CF1 mouse assessed as protection against maximal electroshock-induced seizures at 30 mg/kg, ip after 0.5 hrs. Further details: dose 30 mg/kg. The class given is functional, organism-based. Summed up: as §1
Data set [11] has as its system Rattus norvegicus. The experiment in a line: Anticonvulsant activity in Sprague-Dawley rat assessed as protection against maximal electroshock-induced seizures at 30 mg/kg, po after 4 hrs. The class given is functional, organism-based. Further details: dose 30 mg/kg. Put shortly:
as §3

In data set [12] the test system is Mus musculus. Kind of data set: Anticonvulsant activity in CF1 mouse assessed as protection against maximal electroshock-induced seizures at 30 mg/kg, ip after 4 hrs. Further details: dose 30 mg/kg. The class given is functional, organism-based. Put shortly:
as §1

For data set [13], the system named is Mus musculus. The experiment in a line: Neurotoxicity in CF1 mouse assessed as minimal motor impairment at 300 mg/kg, ip after 0.5 hrs by rotorod test. Type of data set: toxicity, organism-based. Further details: dose 300 mg/kg, route intraperitoneal. Particulars: in vivo. Summed up:
as §2

Consider `Cl.Cl.Cl.O=c1c2ccc(Cl)cc2oc2c(CN3CCN(CCO)CC3)cccc12`, for which the inhibition result in data set [1] was “inactive”. Besides, the result in [2], in data set [7], in data set [8], in data set [10] and in data set [12] was inactive. The Activity result is given as “Non-toxic” in data set [3]; “Non-toxic” in data set [4]; “Non-toxic” in data set [5]; “Non-toxic” in data set [6]; “Non-toxic” in [9]; “Toxic” in [13]. In addition, the result in data set [11] was Active.

Source of the values: ChEMBL document CHEMBL2401625, “Synthesis and evaluation of pharmacological properties of some new xanthone derivatives with piperazine moiety” (Bioorg Med Chem Lett, 2013).
